Experimental findings from ChEMBL document CHEMBL1133128, “Hepatitis C viral IRES inhibition by phenazine and phenazine-like molecules” (Bioorg Med Chem Lett, 2000) are described below.

Experiment [1] relates to Huh-7. As to the kind of experiment: Cytotoxic concentration of compound HC40 cells determined by using MTT assay. Format: functional. As to conditions: Homo sapiens.
Experiment [2] deals with Huh-7. As to the kind of experiment: Anti-Hepatitis C Viral IRES activity of compound by measured as Fluci signal in HC40 cells. Type of experiment: functional, cell-based. As to conditions: Homo sapiens. The method, boiled down: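 Huh7-derived HC40 line expressing CAT-IRES-Fluci under a CMV promoter, so luciferase reports IRES-dependent translation. Cells seeded at 1.5×10^4/well 24 h before dosing. Compounds added at various concentrations in 0.2% DMSO final and incubated 24 h at 37 °C. Cells washed twice in PBS, lysed 10 min in the dark in luciferin lysis buffer, then luciferase read.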

The nature of experiment [3]: Ratio of inhibitory concentration against Hepatitis C Viral IRES in HC40 cells to that of HCF cells was determined. Format: functional. The method, boiled down: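 Ratio of the HC40 value to the HCF value. HCF cells are pooled Huh-7 stably transfected with CMV-Fluci (CMV control, no IRES control). Both lines seeded at 1.5×10^4/well 24 h ahead, dosed at various concentrations in 0.2% DMSO final for 24 h at 37 °C, washed twice in PBS, lysed in luciferin buffer for 10 min in the dark, and luciferase read.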

In brackets after ≈: the same amount, converted by molar mass.

`CCN(CC)c1ccc2[o+]c3cc(C)c(N)cc3nc2c1.[Cl-]` displayed a CC50 in the experiment on Huh-7 [1] of under 1 µg/mL. In the experiment on Huh-7 [2], the IC50 is 1 µg/mL. Also, the Ratio in experiment [3] was determined as 3.
The compound `Nc1ccc2c(c1)NC(=O)c1cc(N)cnc1O2` returned a half-maximal cytotoxic concentration (CC50) in the experiment on Huh-7 [1] of over 10 µg/mL. Further, the IC50 in the experiment with Huh-7 [2] is over 10 µg/mL.
Consider `Cc1cc2nc3ccc(N(C)C)cc3nc2cc1I`, for which the CC50 with Huh-7 [1] was over 10 µg/mL. For the same compound, the IC50 in the experiment with Huh-7 [2] was over 10 µg/mL.
Compound `Cc1cc2nc3ccc(O)cc3nc2cc1N` showed a CC50 in the experiment with Huh-7 [1] of over 10 µg/mL. The same compound came in with an IC50 in the experiment on Huh-7 [2] of 3.74 µg/mL (≈ 16.6 µM). The Ratio in experiment [3] was over 2.7.
In the experiment on Huh-7 [1], `CN(C)c1ccc(Nc2ccc(N(C)C)cc2)cc1` came in with a CC50 of 2.3 µg/mL (≈ 9.01 µM). This compound yielded an IC50 in the experiment on Huh-7 [2] of 2.19 µg/mL (≈ 8.58 µM). In addition, the Ratio in experiment [3] is given as 0.8.
`Nc1ccc2c(c1)Oc1ncccc1C(=O)N2`: the CC50 with Huh-7 [1] was over 10 µg/mL. Further, the IC50 in the experiment with Huh-7 [2] is over 10 µg/mL.
Regarding `Nc1ccc2[nH]c3ccc(N)cc3c2c1`, in the experiment on Huh-7 [1], the CC50 is over 10 µg/mL. This compound also gave an IC50 with Huh-7 [2] of over 10 µg/mL.
Consider `Nc1cc2nc3ccccc3nc2cc1N`, for which the CC50 in the experiment with Huh-7 [1] was over 10 µg/mL. The compound further displayed an IC50 in the experiment on Huh-7 [2] of 4.03 µg/mL (≈ 19.2 µM). Further, in experiment [3], the Ratio was found to be 2.5.
For the compound `Nc1ccc(Nc2ccc(N)cc2)cc1`, the IC50 in the experiment with Huh-7 [2] is over 10 µg/mL.
In the case of `CN(C)c1ccc2c(c1)Sc1cc(N(C)C)ccc1N2C(=O)c1ccccc1`, the cytotoxic concentration (CC50) in the experiment on Huh-7 [1] is over 10 µg/mL. The IC50 in the experiment with Huh-7 [2] was over 10 µg/mL.
Turning to `Cc1cc2nc3ccc(N(C)C)cc3nc2cc1N`, the CC50 with Huh-7 [1] is over 10 µg/mL. For the same compound, the IC50 with Huh-7 [2] worked out at 0.02 µg/mL (≈ 0.0793 µM). In experiment [3], the Ratio is 10.
In the experiment on Huh-7 [1], `Cc1cc2c(cc1N)N(c1ccccc1C)c1cc(N(C)C)c(C)cc1N2` registered a CC50 of over 10 µg/mL. This compound also registered an IC50 in the experiment with Huh-7 [2] of 1 µg/mL (≈ 2.79 µM). The Ratio in experiment [3] was 1.
Regarding `CN(C)c1ccc(C(=O)c2ccc(N(C)C)cc2)cc1` [MICHLER'S KETONE], the IC50 with Huh-7 [2] was over 10 µg/mL.
In the case of `CC(=O)[O-].Nc1ccc2nc3ccc(N)cc3[s+]c2c1` [THIONIN ACETATE], the CC50 with Huh-7 [1] was 4.67 µg/mL. Half-maximal inhibition in the experiment on Huh-7 [2] (IC50) required 2.86 µg/mL. In addition, the Ratio in experiment [3] was 1.7.
